Source: PubChem BioAssay (several laboratories)
An excerpt weighted towards active compounds, which were near 1.8% of everything screened.
HCV core dimer = HCV core protein dimerization inhibition; inhibition, % at 5 µM; AID 1899; TR-FRET GST/Flag-core106 dimerization, 1536-well; hit rate 0.33% among 300,000;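 active means inhibition above the mean of all tested compounds plus 3 SD, set per screening campaign, cut at about 45% in these data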
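test system = GST/Flag-tagged HCV core106 proteins | probe or stimulus = Eu donor and XL665 acceptor anti-tag antibodies | times = compound-protein-antibody incubation 4 h at 22.5 °C | signal = TR-FRET, excitation 340 nm, emission 617 and 671 nm | measure = percent inhibition of core106 dimerization signal | controls = wells lacking GST-core106 and wells with excess unlabelled core106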
PABP1 MLLE inh = blocks PAM2 peptide binding to the PABP1 MLLE domain. inhibition, % at 20 µM. hit rate 0.36% among 360,000. P11940. AID 588489. GST-MLLE / FITC-PAM2 fluorescence polarization; in the data active means inhibition above about 35%, passing the limit was not always enough;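 further: plate controls were DMSO wells with GST-MLLE for no effect and wells lacking GST-MLLE protein for full effect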
Target sequence (P11940 whole entry, looked up, the tested form may be a part): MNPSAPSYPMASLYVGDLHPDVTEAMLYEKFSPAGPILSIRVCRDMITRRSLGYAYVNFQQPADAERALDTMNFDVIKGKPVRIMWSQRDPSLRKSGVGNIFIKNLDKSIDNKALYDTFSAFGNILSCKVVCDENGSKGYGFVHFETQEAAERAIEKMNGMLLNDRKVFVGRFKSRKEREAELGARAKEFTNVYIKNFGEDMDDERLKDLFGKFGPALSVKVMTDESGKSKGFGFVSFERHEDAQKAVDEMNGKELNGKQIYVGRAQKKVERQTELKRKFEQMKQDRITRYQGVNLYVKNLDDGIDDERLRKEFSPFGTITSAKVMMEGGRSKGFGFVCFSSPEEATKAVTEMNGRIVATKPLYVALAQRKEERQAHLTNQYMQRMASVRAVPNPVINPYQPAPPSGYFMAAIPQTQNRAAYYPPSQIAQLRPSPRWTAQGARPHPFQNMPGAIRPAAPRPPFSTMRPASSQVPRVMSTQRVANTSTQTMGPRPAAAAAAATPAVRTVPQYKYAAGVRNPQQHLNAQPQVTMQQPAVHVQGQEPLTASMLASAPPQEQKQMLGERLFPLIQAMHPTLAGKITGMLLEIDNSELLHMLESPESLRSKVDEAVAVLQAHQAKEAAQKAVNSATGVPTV
eIF4E 4G PPI = inhibitors of eIF4E and eIF4G interaction in translation initiation; AID 782; hit rate 0.37% among 220,000; inhibition, % at 21.7 µM; TR-FRET eIF4E-eIF4GI(517-606) binding, 2 h; P63073+Q04637;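 active means inhibition above about 30%, limit read from the data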;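 further: 0% = full FRET control wells and 100% = background wells lacking eIF4GI fragment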
PABP polyA inh = blocks human PABP binding to poly(A) RNA; P11940; fluorescence polarization; calls only at 35 µM; hit rate 1% among 290,000; AID 2014;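 further: calls also rest on retests at 20 µM and on dose response follow-up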
SUMO HTRF inh = inhibitors of human SUMOylation (UBC9) | P63279 | HTRF SUMOylation assay, SAE1/SAE2 + UBC9, in vitro | inhibition, % at 35 µM | hit rate 0.36% among 290,000; in the data active means inhibition above about 50%, passing the limit was not always enough; inconclusive means no clear call, values can overlap the other calls
eIF4H FP inh = inhibitors of RNA binding by human eIF4H. inhibition, % at 35 µM. AID 2012. Q15056. eIF4H fluorescence polarization binding assay. hit rate 0.94% among 290,000;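 further: calls also rest on retests at 20 µM and on dose response follow-up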
* hit, by the source's call; i = inactive; ? = inconclusive; nt = no result shown; + = active, no number; [ ] = dose if it differs, or a comment. Unless noted, how the calls were made is not given here.

SMILES	HCV core dimer	PABP1 MLLE inh	eIF4E 4G PPI	PABP polyA inh	SUMO HTRF inh	eIF4H FP inh
Cc1cc(-c2cc(-c3ccc(Cl)cc3)nc(N)c2C#N)co1	27	-14	16	+	7	?
COc1ccc(-c2csc3nc(-c4ccc(C)cc4)oc(=O)c23)cc1OC	50*	18	22	i	4	13
Nc1ccc2[nH]ncc2c1	-3	4	4	+	17	57*
COc1ccc(C2=CSC3=NCCN23)cc1F	-11	24	38*[fluorescence artefact?]	i	17	0
Cn1ccnc1C(=O)Cc1ccc([N+](=O)[O-])cc1	4	17	nt	nt	nt	nt
COc1ccccc1CC(=O)NNC(=O)c1ccco1	10	3	nt	i	-10	2
O=C1NC(=O)C(c2ccccc2[N+](=O)[O-])=C1Nc1ccc(O)c(Cl)c1	-21	27	nt	+	23	67*
Cc1cc(C(=O)COc2cccnc2[N+](=O)[O-])c(C)n1Cc1cccs1	2	13	0	i	7	106*
COc1ccc(C2=Nn3c(nnc3C(F)(F)F)SC2)cc1	6	-20	nt	i	-2	-5
COc1ccccc1/C=C(/CC(=O)NCc1ccc(F)cc1)c1nc2ccccc2s1	67*	-5	15	i	14	26
COc1ccc2c(C)c(C(=O)NCC(C)O)oc2c1OC (stereo not drawn)	5	7	-5	i	59*	2
Cc1c(CC(=O)N2CCN(C(=O)C3COc4ccccc4O3)CC2)c(=O)oc2c(C)c(O)ccc12 (stereo not drawn)	6	-3	nt	i	50*	-2
NC(=O)NOCc1c(F)cccc1Cl	-3	-5	1	+	10	6
Cc1cc(C)nc(SCc2ccc(C(=O)N/N=C/c3cccc(O)c3O)cc2)n1	13	7	21	+	35	97*
CC[C@]12C(=O)N(C)C[C@H]([C@@H]3C(=O)N(C)C(=O)[C@@H]31)N2C(=O)c1ccccc1	nt	1	nt	nt	nt	nt
CCN(CC)S(=O)(=O)c1ccc(Cl)c(C(=O)Oc2cccnc2)c1	-2	7	58*	i	9	29
O=C(C1CCC(Cn2c(=S)[nH]c3ccccc3c2=O)CC1)N1CCN(c2ccccc2)CC1 (stereo not drawn)	53*	-51	nt	nt	nt	nt
O=C(O)c1ccc(-c2ccc(/C=N/Nc3ccc([N+](=O)[O-])cc3)o2)cc1	23	-140	9	i	26	45
O=C(C1CC1)N1CCc2cc(S(=O)(=O)NCc3ccccc3)ccc21	-3	16	nt	i	0	1
CC1(C)CC(=O)C2=C(C1)Nc1ccccc1NC2c1ccccc1F (stereo not drawn)	6	48*	nt	i	0	3
Cc1ccnc(SCC(=O)N2CCc3ccccc32)n1	6	-9	nt	i	9	2
COc1cc(C(=O)NC2=NCCS2)ccc1OCc1c(C)noc1C	0	42*	2	i	-10	-5
CCC(=O)NC1OC(CO)C(O)C(O)C1O (stereo not drawn)	-1	-1	0	i	8	-5
Cc1cc(=O)oc2c(CN3CCCC3)c(O)c(Cl)cc12	1	12	nt	i	29	61
Oc1c(C=NCc2ccccc2)sc2ccccc12	4	42*	-3	i	3	2
SMILES	HCV core dimer	PABP1 MLLE inh	eIF4E 4G PPI	PABP polyA inh	SUMO HTRF inh	eIF4H FP inh
CCOC(=O)C1CCN(C(=O)Nc2ccc3nc(-c4ccco4)c(-c4ccco4)nc3c2)CC1	72*	13	44*[fluorescence artefact?]	i	73*	?
CC(=O)Nc1cccc(OCC(=O)Nc2ccccc2)c1	-3	12	4	i	-6	+
O=C(/C=C\c1ccco1)c1ccc(NC(=O)c2ccco2)cc1	57*	-1	17	+	82	?
CCOc1cc(C(=O)OCC(=O)NCc2ccco2)cc(OCC)c1OCC	52*	-5	-5	i	-2	8
CCN(CC)CCNC(=O)c1ccc(NC(=O)c2ccc(F)cc2F)cc1	-12	4	5	i	12	9
O=C(c1ccco1)N1CCc2ccccc21	1	-3	0	i	11	13
Cc1no[n+]([O-])c1COc1ccc(/C=C2\NC(=S)NC2=O)cc1	16	nt	1	+	23	56*
COc1ccc(C(CNC(=O)CNC(=O)c2cccc(C)c2)N2CCCCC2)cc1 (stereo not drawn)	nt	6	nt	nt	nt	nt
O=c1c2ccccc2sn1-c1cccc(Cl)c1	nt	22	nt	nt	nt	nt
O=C(O)CCC(C(=O)O)n1c(O)c(C2=c3ccccc3=NC2=O)sc1=S (stereo not drawn)	-1	40*	-8	i	10	-3
COc1ccc(OC)c(NC(=O)CN(C)CC(=O)Nc2ccccc2Br)c1	0	18	5	i	-6	4
Oc1c(C(c2ccc(Cl)cc2)N2CCCC2)cc(Cl)c2cccnc12 (stereo not drawn)	-1	29	3	i	-40	15
CC1CCCC(NC(=S)NC(=O)c2ccco2)C1C (stereo not drawn)	nt	24	nt	nt	nt	nt
CC1=NN(c2cccc(Cl)c2)C(=O)C1	-4	15	-13	i	12	3
COc1ccc(C(C)=O)cc1Cn1c(C)c(C(=O)NCc2ccc(C(C)C)cc2)sc1=O	nt	7	nt	nt	nt	nt
CCCn1c(/C=C/c2ccccc2)nc2ccccc21	2	10	2	i	-10	0
Oc1c(Br)cc(Br)cc1C=Nc1ccc2[nH]ncc2c1	-6	-76	3	i	49	37
COc1ccc2sc(C)[n+](C)c2c1	-5	-61	-1	i	14	-7
Cc1ccc(S(=O)(=O)N(C)C)cc1NC(=S)NNC(=O)C(N)=O	2	-28	-2	+	-4	9
CCOC(=O)c1cc2c(=O)n3ccccc3nc2n(Cc2ccco2)c1=NC(=O)c1ccccc1OC	11	3	2	i	24	51*
CC(C)n1c(-c2ccccc2)nc(=S)c2c1CCCC2	0	nt	-2	i	7	5
COc1cc(OC)cc(-c2c(-c3cccs3)c3cc(-c4ccc5[nH]ccc5c4)ccc3n2C)c1	nt	-15	nt	nt	nt	nt
O=[N+]([O-])c1cccc(C(=S)N2CCN(c3ccccc3)CC2)c1	2	63*	12	i	-14	9
